The results in this text go back to ChEMBL document CHEMBL2046415, “Double protein knockdown of cIAP1 and CRABP-II using a hybrid molecule consisting of ATRA and IAPs antagonist” (2012).

The source made the active and inactive calls. The calls are words filed in the database; no cut-off is given here. Square brackets hold non-standard residues; d marks the D form. Peptide text beside a SMILES is read from it. Dip = N[C@H](C(=O)O)C(c1ccccc1)c1ccccc1; Chg = N[C@H](C(=O)O)C1CCCCC1; NMeA = CN[C@@H](C)C(=O)O

Assay [1] has as its system HT-1080. Nature of the assay: Induction of cIAP1 protein degradation in human HT1080 cells at 0.1 to 10 uM after 6 hrs by Western blot analysis. The format is functional, cell-based.
In assay [2] the target is T1, Retinoic acid receptor alpha (Homo sapiens) (UniProt P10276).
T1 sequence (whole entry): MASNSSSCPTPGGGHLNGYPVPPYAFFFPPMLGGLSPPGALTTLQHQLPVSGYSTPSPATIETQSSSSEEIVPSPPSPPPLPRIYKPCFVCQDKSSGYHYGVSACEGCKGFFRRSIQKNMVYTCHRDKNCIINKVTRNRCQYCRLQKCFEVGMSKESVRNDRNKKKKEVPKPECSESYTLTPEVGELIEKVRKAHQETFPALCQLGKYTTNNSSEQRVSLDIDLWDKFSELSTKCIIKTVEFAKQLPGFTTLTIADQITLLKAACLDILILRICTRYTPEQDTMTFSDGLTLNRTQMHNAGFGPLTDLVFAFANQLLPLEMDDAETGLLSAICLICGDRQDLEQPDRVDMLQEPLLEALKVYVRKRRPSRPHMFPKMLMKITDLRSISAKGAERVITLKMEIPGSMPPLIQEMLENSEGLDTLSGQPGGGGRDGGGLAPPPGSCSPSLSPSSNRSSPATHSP
Nature of the assay: Induction of RARalpha degradation.

In assay [3] the test system is HT-1080. Nature of the assay: Activation of proteasome in human HT1080 cells expressing FLAG-tagged cIAP1 assessed as induction of cIAP1 and CRABP-2 protein degradation after 6 hrs by Western blot analysis. On the technique in general: A western blot detects proteins with antibodies after separation by electrophoresis.
Assay [4] concerns HT-1080. Nature of the assay: Activation of proteasome in human HT1080 cells expressing FLAG-tagged cIAP1 assessed as induction of cIAP1 and CRABP-2 protein degradation at 10 uM after 6 hrs by Western blot analysis in presence of proteasome inhibitor MG132. The gist of the method:
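Compound exposure 6 h; proteasome inhibitor MG132 (10) added to the culture 30 min before compound; cIAP1 and CRABP-II levels then read by Western blot.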

The test system of assay [5] is HT-1080. Description: Activation of proteasome in human HT1080 cells expressing FLAG-tagged cIAP1 assessed as induction of cIAP1 protein degradation at 10 uM after 6 hrs by Western blot analysis.
Assay [6] concerns IMR-32. Nature of the assay: Induction of apoptosis in human IMR32 cells assessed as activation of caspase 3/7 after 24 hrs relative to control. Format: functional. The gist of the method: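 IMR-32 cells exposed to compounds for 24 h; caspase 3/7 activity expressed as fold increase over untreated control; values are means of triplicate determinations.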
For assay [7], the system named is IMR-32. Nature of the assay: Antiproliferative activity against human IMR32 cells assessed as reduction of cell number at 30 uM after 24 to 72 hrs. The format is functional, cell-based.
Assay [8] relates to IMR-32. Description: Activation of proteasome in human IMR32 cells assessed as induction of cIAP1 and CRABP-2 protein degradation at 3 to 30 uM after 24 hrs by Western blot analysis.
For assay [9], the system named is HT-1080. Nature of the assay: Activation of proteasome in human HT1080 cells expressing FLAG-tagged cIAP1 assessed as induction of CRABP-2 protein degradation at 10 uM after 6 hrs by Western blot analysis.
Assay [10] concerns HT-1080. Description: Activation of proteasome in human HT1080 cells expressing FLAG-tagged cIAP1 assessed as induction of cIAP1 and CRABP-2 protein degradation at 0.1 to 10 uM after 6 hrs by Western blot analysis.

Take `COC(=O)[C@H](CC(C)C)NC(=O)[C@@H](O)[C@H](N)Cc1ccccc1`: the result in assay [1] was Active.

Regarding `CN[C@@H](C)C(=O)N[C@H](C(=O)N1CCC[C@H]1C(=O)N[C@H](C(=O)NCCOCCOCCNC(=O)CO/N=C1\CCC(C)(C)C(/C=C/C(C)=C/C=C/C(C)=C/C(=O)O)=C1C)C(c1ccccc1)c1ccccc1)C1CCCCC1`, the outcome in assay [2] and in [4] was inactive. For the same compound, the Activity result in assay [3] is “Dose-dependent effect”. Also, the result in assay [5], in assay [7] and in assay [8] was Active. Also, the “fold change (FC)” value in assay [6] came to 4.44.

As for `CC1=C(/C=C/C(C)=C/C=C/C(C)=C/C(=O)O)C(C)(C)CC/C1=N\OCC(=O)NCCOCCOCCNC(=O)[C@H](CC(C)C)NC(=O)[C@@H](O)[C@H](N)Cc1ccccc1`, the “fold change (FC)” value in assay [6] came to 1.84. For the same compound, the outcome in assay [8] was Active.

On to `CC1=C(/C=C/C(C)=C/C=C/C(C)=C/C(=O)O)C(C)(C)CCC1`, for which the outcome in assay [9] and in assay [5] was inactive.

`CN[C@@H](C)C(=O)N[C@H](C(=O)N1CCC[C@H]1C(=O)N[C@H](C(=O)OC)C(c1ccccc1)c1ccccc1)C1CCCCC1` (H-[NMeA][Chg]P[Dip]-OMe): the result in [9] was inactive. Also, the result in assay [5] and in assay [1] was Active.

On to `CC1=C(/C=C/C(C)=C/C=C/C(C)=C/C(=O)O)C(C)(C)CC/C1=N\OCC(=O)NCCOCCOCCOC(=O)[C@H](CC(C)C)NC(=O)[C@@H](O)[C@H](N)Cc1ccccc1`, for which the “fold change (FC)” value in assay [6] amounted to 3.61. Also, the result in [7], in assay [10] and in [8] was Active.
